Tests used:
[1] = Stability in phosphate-buffered saline; assay type: physicochemical; conditions: formulated in phosphate-buffered saline
Mouse serum stability = assay type: in vitro ADME; conditions: mouse serum 0.5 mL + radiotracer 12.5 µL (0.74 MBq), 37°C, 60 min, ethanol precipitation of serum proteins, HPLC
DX3puroβ6 (αvβ6 +) cells = experiment: Cell binding and internalization, DX3puroβ6 cells; assay type: cell-based; conditions: in vitro, ratio x:1
Method in brief: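 Radiolabelled tracer was incubated with DX3puroβ6 (αvβ6+) and DX3puro (αvβ6−) cells for 60 min, n = 4 per cell line and condition. Bound and internalized activity are each expressed as a fraction of total radioactivity, with SD. Uptake and internalization ratios are DX3puroβ6 over DX3puro values.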

[2] = test system: DX3puroβ6 tumor (αvβ6-positive); experiment: Biodistribution, DX3puroβ6 xenograft tumor; assay type: in vivo, mouse; conditions: ratio x:1; for DX3puroβ6/DX3puro tumor uptake ratio: paired DX3puroβ6–DX3puro mouse model
Method in brief: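 Female athymic nude mice received subcutaneous DX3puro and DX3puroβ6 cells (3 × 10^6 each) on opposite flanks. Radiotracer in phosphate-buffered saline was given at 1.1–2.0 MBq/animal by tail-vein injection under 2% isoflurane. Mice were killed under 4% isoflurane at 1, 2 and 4 h (n = 3/time point). Tissues were rinsed and γ-counted; values are decay-corrected %ID/g, and ratios are taken from these.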

[3] = test system: BxPC-3 tumor (αvβ6-positive); experiment: Biodistribution, BxPC-3 xenograft tumor; assay type: in vivo; conditions: BxPC-3 mouse model, ratio x:1
[4] = Biodistribution, nontumor organs; assay type: in vivo; conditions: female, athymic nude, mouse, iv, total radioactivity
DX3puroβ6 tumor = experiment: Radiotracer stability in DX3puroβ6 tumor; assay type: in vivo, mouse; conditions: tumor collected 1 h after injection, homogenized, ethanol precipitation, HPLC
Method in brief: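 Female athymic nude mice carried paired subcutaneous DX3puroβ6 and DX3puro xenografts (3 × 10^6 cells each, opposite flanks). After intravenous radiotracer, the DX3puroβ6 tumor was harvested at 1 h and homogenized. Proteins were removed by ethanol precipitation, and the supernatant was analysed by HPLC for intact radiotracer.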

BxPC-3 tumor = experiment: Radiotracer stability in BxPC-3 tumor; assay type: in vivo, mouse; conditions: tumor collected 1 h after injection, homogenized, ethanol precipitation, HPLC
Method in brief: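 BxPC-3 xenografts came from 3.5 × 10^6 cells injected subcutaneously in female athymic nude mice. Radiotracer was given intravenously. Tumor was excised 1 h later and homogenized. Proteins were precipitated with ethanol, and supernatant aliquots were analysed by HPLC for intact versus degraded radiotracer.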

[5] = HPLC analysis of urine metabolites; assay type: in vivo; conditions: mouse urine, ethanol precipitation
[6] = paired mouse model, throughout (1, 2 and 4 h)
[7] = gallbladder, stomach, intestine

SMILES	Stable in phosphate-buffered saline (time) [1] [h]	Radiotracer remaining intact in mouse serum (Mouse serum stability) [%]	Internalization ratio for the DX3puroβ6–DX3puro cell pair (DX3puroβ6 (αvβ6 +) cells)	Uptake (binding) ratio for the DX3puroβ6–DX3puro cell pair (DX3puroβ6 (αvβ6 +) cells)	DX3puroβ6/DX3puro tumor uptake ratio ([2]; 1 h)	DX3puroβ6/DX3puro tumor uptake ratio ([2]; 4 h)	DX3puroβ6 tumor–to–blood ratio [2, 6]	BxPC-3–to–blood ratio ([3]; 4 h)	BxPC-3–to–liver ratio ([3]; 4 h)	BxPC-3–to–pancreas ratio [3]	tissue uptake at 1 h [4, 7] [%ID/g]	tissue uptake at 1 h ([4]; pancreas) [%ID/g]	tissue uptake at 4 h ([4]; pancreas) [%ID/g]	Apparent metabolic breakdown of radioactivity extracted from DX3puroβ6 tumor (DX3puroβ6 tumor)	Apparent breakdown of radioactivity extracted from BxPC-3 tumor (BxPC-3 tumor)	Minor new peak in urine HPLC (slightly longer retention time) [5] [%]	DX3puroβ6 tumor–to–DX3puro tumor ratio [2, 6]
CC(C)C[C@H](NC(=O)[C@H](CC(=O)O)NC(=O)CNC(=O)[C@H](CCCNC(=N)N)NC(=O)[C@H](CC(C)C)NC(=O)[C@H](CC(N)=O)NC(=O)[C@@H]1CCCN1C(=O)[C@@H](NC(=O)[C@H](C)NC(=O)[C@H](CC(N)=O)NC(=O)CCOCCOCCOCCOCCOCCOCCOCCOCCOCCOCCOCCOCCOCCOCCOCCOCCOCCOCCOCCOCCOCCOCCOCCOCCOCCOCCOCCOCCNC(=O)c1ccc(F)cc1)C(C)C)C(=O)N[C@@H](CCC(N)=O)C(=O)N[C@H](C(=O)N[C@@H](CC(C)C)C(=O)N[C@@H](C)C(=O)N[C@@H](CCC(N)=O)C(=O)N[C@@H](CCCCN)C(=O)N[C@H](C(=O)N[C@@H](C)C(=O)N[C@@H](CCCNC(=N)N)C(=O)N[C@H](C(=O)NCCOCCOCCOCCOCCOCCOCCOCCOCCOCCOCCOCCOCCOCCOCCOCCOCCOCCOCCOCCOCCOCCOCCOCCOCCOCCOCCOCCOCCC(N)=O)[C@@H](C)O)C(C)C)C(C)C [compound 5, ^18F-FBA-PEG28-A20FMDV2-PEG28]	≥ 4	80	41	20	6.5	10.7	greater than 4.5	greater than 20	greater than 20	≥ 9	< 15	0.46 ± 0.07	0.25 ± 0.07	less than 20%	less than 20%	18	
CC(C)C[C@H](NC(=O)[C@H](CC(=O)O)NC(=O)CNC(=O)[C@H](CCCNC(=N)N)NC(=O)[C@H](CC(C)C)NC(=O)[C@H](CC(N)=O)NC(=O)[C@@H]1CCCN1C(=O)[C@@H](NC(=O)[C@H](C)NC(=O)[C@H](CC(N)=O)NC(=O)c1ccc(F)cc1)C(C)C)C(=O)N[C@@H](CCC(N)=O)C(=O)N[C@H](C(=O)N[C@@H](CC(C)C)C(=O)N[C@@H](C)C(=O)N[C@@H](CCC(N)=O)C(=O)N[C@@H](CCCCN)C(=O)N[C@H](C(=O)N[C@@H](C)C(=O)N[C@@H](CCCNC(=N)N)C(=O)N[C@H](C(=O)NCCOCCOCCOCCOCCOCCOCCOCCOCCOCCOCCOCCOCCOCCOCCOCCOCCOCCOCCOCCOCCOCCOCCOCCOCCOCCOCCOCCOCCC(N)=O)[C@@H](C)O)C(C)C)C(C)C [compound 4, ^18F-FBA-A20FMDV2-PEG28]	≥ 4	76	9.4	7.1			greater than 2				< 15						greater than 2.5
